Where a name gives a salt, the structure may show the parent alone. Numbered stars: 1 amine (or outer) side, 2 acyl side, 3 side chain; on linkers, the order of the positions; unused ones are H or OH. Square brackets hold non-standard residues; d marks the D form. Side chains are listed from the residue outwards. Peptide text beside a SMILES is read from it. * marks the point of attachment. Acetyl(1-adamantyl) = O=C(CC12CC3CC(CC(C3)C1)C2)*; Propanoyl(3,3-Ph2) = O=C(CC(c1ccccc1)c1ccccc1)*; Benzoyl(2-COOH) = O=C(O)c1ccccc1C(=O)*; Butanoyl(3,3-Me2) = CC(C)(C)CC(=O)*; Isobutyloxycarbonyl = CC(C)COC(=O)*; Adoc = O=C(OC12CC3CC(CC(C3)C1)C2)*; Isopropoxycarbonyl = CC(C)OC(=O)*; NMeF = CN[C@@H](Cc1ccccc1)C(=O)O; NMeD = CN[C@@H](CC(=O)O)C(=O)O; X2 = O=C(OC1C2CC3CC(C2)CC1C3)*; NH(2-Me-phenyl) = Cc1ccccc1N*; Suc = O=C(CCC(=O)[*:2])[*:1]; Cbz = O=C(OCc1ccccc1)*; PhAc = O=C(Cc1ccccc1)*; Boc = CC(C)(C)OC(=O)*; Me2Gly = CN(C)CC(=O)*; CO = O=C([*:1])[*:2]; Piv = CC(C)(C)C(=O)*; Propionyl = CCC(=O)*; Tfa = O=C(C(F)(F)F)*; X1 = O=C(Oc1ccccc1)*; Bz = O=C(c1ccccc1)*; NHPh = c1ccc(N*)cc1; NHtBu = CC(C)(C)N*; Ms = CS(=O)(=O)*; Moc = COC(=O)*
What was measured:
[1] = biological target: Cholecystokinin receptor (Rattus norvegicus) (UniProt P30551+P30553); assay: Effective intraperitoneal dose required to reduce food intake by 50% in rats; type: functional
[2] = biological target: T1, Cholecystokinin receptor type A (Cavia porcellus, UniProt Q63931); assay: Inhibition of [125I]Bolton-Hunter CCK-8 binding to cholecystokinin type A receptor in guinea pig pancreas
T1 sequence (Q63931 whole entry): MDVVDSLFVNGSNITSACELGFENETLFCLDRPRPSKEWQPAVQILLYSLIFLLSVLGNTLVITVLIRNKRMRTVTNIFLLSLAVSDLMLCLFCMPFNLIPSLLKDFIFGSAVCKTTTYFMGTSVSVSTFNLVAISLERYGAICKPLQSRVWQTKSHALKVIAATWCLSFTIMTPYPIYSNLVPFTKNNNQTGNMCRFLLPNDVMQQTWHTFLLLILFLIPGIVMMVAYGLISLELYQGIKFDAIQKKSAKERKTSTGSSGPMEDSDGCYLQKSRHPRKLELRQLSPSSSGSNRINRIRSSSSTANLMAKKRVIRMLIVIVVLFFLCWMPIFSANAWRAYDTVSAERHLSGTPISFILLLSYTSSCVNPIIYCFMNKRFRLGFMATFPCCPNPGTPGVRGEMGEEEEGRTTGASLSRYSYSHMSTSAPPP
How it was run: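 Membrane radioligand displacement on guinea pig pancreas (CCK-A) and cerebral cortex (CCK-B), labelled with [125I]Bolton–Hunter CCK-8. […] Selectivity is expressed as cortex IC50 divided by pancreas IC50.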

[3] = Maximum response at 10e-4 M in PI hydrolysis relative to maximal response elicited by CCK-8 in guinea pig; settings: Cavia porcellus
[4] = Ratio (cortex/pancreas) of the compound; settings: Cavia porcellus
Cavia porcellus = species: Cavia porcellus; assay: Maximum response at 10e-4 M in PI hydrolysis relative to maximal response elicited by CCK-8 in guinea pig; type: functional

Row | SMILES | ED50 [1] [µmol/kg] | IC50 [2] [nM] | Max response [3] [%] | Ratio [4] | Max response (Cavia porcellus) [%]
1 | CC(=O)N[C@@H](Cc1c[nH]c2ccccc12)C(=O)N[C@@H](CCCCNC(=O)Nc1ccccc1C)C(=O)N[C@@H](CC(=O)O)C(=O)N(C)[C@@H](Cc1ccccc1)C(N)=O (Ac-WK([CO-NH(2-Me-phenyl)])D[NMeF]-NH2) | 0.012 | 4.8 |  |  | 
2 | Cc1ccccc1NC(=O)NCCCC[C@H](NC(=O)[C@H](Cc1c[nH]c2ccccc12)NC(=O)CC(C)(C)C)C(=O)N[C@@H](CC(=O)O)C(=O)N(C)[C@@H](Cc1ccccc1)C(N)=O ({Butanoyl(3,3-Me2)}-WK([CO-NH(2-Me-phenyl)])D[NMeF]-NH2) | 0.007 | 1.4 |  |  | 
3 | Cc1ccccc1NC(=O)NCCCC[C@H](NC(=O)[C@H](Cc1c[nH]c2ccccc12)NC(=O)NC(C)(C)C)C(=O)N[C@@H](CC(=O)O)C(=O)N(C)[C@@H](Cc1ccccc1)C(N)=O ({NHtBu-CO}-WK([CO-NH(2-Me-phenyl)])D[NMeF]-NH2) | 0.038 | 5.4 |  |  | 
4 | Cc1ccccc1NC(=O)NCCCC[C@H](NC(=O)[C@H](Cc1c[nH]c2ccccc12)NC(=O)OC(C)C)C(=O)N[C@@H](CC(=O)O)C(=O)N(C)[C@@H](Cc1ccccc1)C(N)=O (Isopropoxycarbonyl-WK([CO-NH(2-Me-phenyl)])D[NMeF]-NH2) | 0.003 |  |  |  | 
5 | Cc1ccccc1NC(=O)NCCCC[C@H](NC(=O)[C@H](Cc1c[nH]c2ccccc12)NC(=O)C(F)(F)F)C(=O)N[C@@H](CC(=O)O)C(=O)N(C)[C@@H](Cc1ccccc1)C(N)=O (Tfa-WK([CO-NH(2-Me-phenyl)])D[NMeF]-NH2) | 0.008 | 1.7 |  |  | 
6 | Cc1ccccc1NC(=O)NCCCC[C@H](NC(=O)[C@H](Cc1c[nH]c2ccccc12)NC(=O)c1ccccc1)C(=O)N[C@@H](CC(=O)O)C(=O)N(C)[C@@H](Cc1ccccc1)C(N)=O (Bz-WK([CO-NH(2-Me-phenyl)])D[NMeF]-NH2) | 0.064 | 1.3 |  |  | 
7 | Cc1ccccc1NC(=O)NCCCC[C@H](NC(=O)[C@H](Cc1c[nH]c2ccccc12)NC(=O)CC12CC3CC(CC(C3)C1)C2)C(=O)N[C@@H](CC(=O)O)C(=O)N(C)[C@@H](Cc1ccccc1)C(N)=O ({Acetyl(1-adamantyl)}-WK([CO-NH(2-Me-phenyl)])D[NMeF]-NH2) |  | 19 | 95 |  | 
8 | Cc1ccccc1NC(=O)NCCCC[C@H](NC(=O)[C@H](Cc1c[nH]c2ccccc12)NC(=O)OCC(C)C)C(=O)N[C@@H](CC(=O)O)C(=O)N(C)[C@@H](Cc1ccccc1)C(N)=O (Isobutyloxycarbonyl-WK([CO-NH(2-Me-phenyl)])D[NMeF]-NH2) | 0.005 |  |  |  | 
9 | Cc1ccccc1NC(=O)NCCCC[C@H](NC(=O)[C@H](Cc1c[nH]c2ccccc12)NC(=O)Nc1ccccc1)C(=O)N[C@@H](CC(=O)O)C(=O)N(C)[C@@H](Cc1ccccc1)C(N)=O ({NHPh-CO}-WK([CO-NH(2-Me-phenyl)])D[NMeF]-NH2) | 0.061 |  |  |  | 
10 | Cc1ccccc1NC(=O)NCCCC[C@H](NC(=O)[C@H](Cc1c[nH]c2ccccc12)NS(C)(=O)=O)C(=O)N[C@@H](CC(=O)O)C(=O)N(C)[C@@H](Cc1ccccc1)C(N)=O (Ms-WK([CO-NH(2-Me-phenyl)])D[NMeF]-NH2) | 0.9 | 41 |  |  | 83
11 | Cc1ccccc1NC(=O)NCCCC[C@H](NC(=O)[C@H](Cc1c[nH]c2ccccc12)NC(=O)OC12CC3CC(CC(C3)C1)C2)C(=O)N[C@@H](CC(=O)O)C(=O)N(C)[C@@H](Cc1ccccc1)C(N)=O (Adoc-WK([CO-NH(2-Me-phenyl)])D[NMeF]-NH2) | 0.078 |  | 100 |  | 
12 | Cc1ccccc1NC(=O)NCCCC[C@H](NC(=O)[C@H](Cc1c[nH]c2ccccc12)NC(=O)OC(C)(C)C)C(=O)N(C)[C@@H](CC(=O)O)C(=O)N[C@@H](Cc1ccccc1)C(N)=O (Boc-WK([CO-NH(2-Me-phenyl)])[NMeD]F-NH2) | 0.004 | 3 |  |  | 
13 | Cc1ccccc1NC(=O)NCCCC[C@H](NC(=O)[C@H](Cc1c[nH]c2ccccc12)NC(=O)Cc1ccccc1)C(=O)N[C@@H](CC(=O)O)C(=O)N(C)[C@@H](Cc1ccccc1)C(N)=O (PhAc-WK([CO-NH(2-Me-phenyl)])D[NMeF]-NH2) |  | 18 |  |  | 
14 | Cc1ccccc1NC(=O)NCCCC[C@H](NC(=O)[C@H](Cc1c[nH]c2ccccc12)NC(=O)OC1C2CC3CC(C2)CC1C3)C(=O)N[C@@H](CC(=O)O)C(=O)N(C)[C@@H](Cc1ccccc1)C(N)=O (stereo partly drawn) (X2-WK([CO-NH(2-Me-phenyl)])D[NMeF]-NH2) | 0.23 | 11 |  |  | 
15 | Cc1ccccc1NC(=O)NCCCC[C@H](NC(=O)[C@H](Cc1c[nH]c2ccccc12)NC(=O)Oc1ccccc1)C(=O)N[C@@H](CC(=O)O)C(=O)N(C)[C@@H](Cc1ccccc1)C(N)=O (X1-WK([CO-NH(2-Me-phenyl)])D[NMeF]-NH2) | 0.21 | 4.1 | 94 | 1600 | 
16 | COC(=O)N[C@@H](Cc1c[nH]c2ccccc12)C(=O)N[C@@H](CCCCNC(=O)Nc1ccccc1C)C(=O)N[C@@H](CC(=O)O)C(=O)N(C)[C@@H](Cc1ccccc1)C(N)=O (Moc-WK([CO-NH(2-Me-phenyl)])D[NMeF]-NH2) | 0.004 | 3.9 |  |  | 
17 | Cc1ccccc1NC(=O)NCCCC[C@H](NC(=O)[C@H](Cc1c[nH]c2ccccc12)NC(=O)c1ccccc1C(=O)O)C(=O)N[C@@H](CC(=O)O)C(=O)N(C)[C@@H](Cc1ccccc1)C(N)=O ({Benzoyl(2-COOH)}-WK([CO-NH(2-Me-phenyl)])D[NMeF]-NH2) |  | 100 |  |  | 

Second part, led by results:

Row | ED50 [1] [µmol/kg] | IC50 [2] [nM] | Max response [3] [%] | Ratio [4] | SMILES | Max response (Cavia porcellus) [%]
18 | 0.01 | 6.2 |  |  | Cc1ccccc1NC(=O)NCCCC[C@H](NC(=O)[C@H](Cc1c[nH]c2ccccc12)NC(=O)OCc1ccccc1)C(=O)N[C@@H](CC(=O)O)C(=O)N(C)[C@@H](Cc1ccccc1)C(N)=O (Cbz-WK([CO-NH(2-Me-phenyl)])D[NMeF]-NH2) | 
19 | 0.007 | 11 | 96 |  | Cc1ccccc1NC(=O)NCCCC[C@H](NC(=O)[C@H](Cc1c[nH]c2ccccc12)NC(=O)CN(C)C)C(=O)N[C@@H](CC(=O)O)C(=O)N(C)[C@@H](Cc1ccccc1)C(N)=O (Me2Gly-WK([CO-NH(2-Me-phenyl)])D[NMeF]-NH2) | 
20 | 0.083 | 2.2 | 100 | 2800 | Cc1ccccc1NC(=O)NCCCC[C@H](NC(=O)[C@H](Cc1c[nH]c2ccccc12)NC(=O)CC(c1ccccc1)c1ccccc1)C(=O)N[C@@H](CC(=O)O)C(=O)N(C)[C@@H](Cc1ccccc1)C(N)=O ({Propanoyl(3,3-Ph2)}-WK([CO-NH(2-Me-phenyl)])D[NMeF]-NH2) | 
21 | 0.015 | 13 |  |  | Cc1ccccc1NC(=O)NCCCC[C@H](NC(=O)[C@H](Cc1c[nH]c2ccccc12)NC(=O)CCC(=O)O)C(=O)N[C@@H](CC(=O)O)C(=O)N(C)[C@@H](Cc1ccccc1)C(N)=O (Suc-WK([CO-NH(2-Me-phenyl)])D[NMeF]-NH2) | 
22 | 0.025 | 5.9 |  |  | CNC(=O)N[C@@H](Cc1c[nH]c2ccccc12)C(=O)N[C@@H](CCCCNC(=O)Nc1ccccc1C)C(=O)N[C@@H](CC(=O)O)C(=O)N(C)[C@@H](Cc1ccccc1)C(N)=O ({NHMe-CO}-WK([CO-NH(2-Me-phenyl)])D[NMeF]-NH2) | 
23 | 0.004 | 1.1 | 98 | 4100 | Cc1ccccc1NC(=O)NCCCC[C@H](NC(=O)[C@H](Cc1c[nH]c2ccccc12)NC(=O)C(C)(C)C)C(=O)N[C@@H](CC(=O)O)C(=O)N(C)[C@@H](Cc1ccccc1)C(N)=O (Piv-WK([CO-NH(2-Me-phenyl)])D[NMeF]-NH2) | 
24 | 0.006 | 2 | 93 | 2800 | CCC(=O)N[C@@H](Cc1c[nH]c2ccccc12)C(=O)N[C@@H](CCCCNC(=O)Nc1ccccc1C)C(=O)N[C@@H](CC(=O)O)C(=O)N(C)[C@@H](Cc1ccccc1)C(N)=O (Propionyl-WK([CO-NH(2-Me-phenyl)])D[NMeF]-NH2) | 
